Measured values pooled from the literature.

SMILES	species	medium	route	dose	time	notes	concentration
O=c1nc(N2CCN(CC3CCCCC3)CC2)sc2c([N+](=O)[O-])cc(C(F)(F)F)cc12	CD-1 mouse	lung	intravenous	10 mg/kg	24 h		15 ng/mL
CC(C)(Nc1nc(-c2ccccn2)nc2ccccc12)c1ccccn1	female BALB/c mouse	plasma	intravenous	1 mg/kg	8 h		6 ng/mL
CC(C)CN(C[C@@H](O)[C@H](Cc1ccccc1)NC(=O)O[C@H]1CO[C@H]2OCC[C@H]21)S(=O)(=O)c1ccc(N)cc1	BALB/c mouse	plasma	intravenous	2.5 mg/kg	3 h		23.9 ng/mL
c1ccc(-c2nc(N3CCC(c4ccccn4)C3)c3ccccc3n2)nc1 (centres unmarked)	female BALB/c mouse	plasma	oral	50 mg/kg	15 min		2130 ng/mL
CC(C)Oc1cccc(-c2cnc(N3CCC(C(N)=O)CC3)s2)c1	male Swiss mouse	plasma	oral	30 mg/kg	15 min	single dose	416 ng/mL
O=S(=O)(c1ccc(-c2ccc3nccc(Nc4ccncn4)c3c2)cc1)N1CCOCC1	female BALB/c mouse	plasma	intraperitoneal	10 mg/kg	1 h		1290 ng/mL
O=C(O)C1CCN(c2ncc(-c3ccc4c(c3)OCCCO4)s2)CC1	male Swiss mouse	plasma	oral	30 mg/kg	30 min	single dose	14800 ng/mL
COc1cc(F)c([C@@H]2CNC(=O)[C@H]2NC(=O)Nc2ccccc2)c(F)c1	C57BL/6 mouse	plasma	oral	0.3 mg/kg	2 h		3 nM
